Laboratory results taken from ChEMBL document CHEMBL2169837 (J Med Chem, 2012).
pKd, pKi: −log10 of the molar value. Activity calls are given as the source filed them. No cut-off for these calls is given here.

Legend:
Vasopressin V1a receptor [1] = biological target: T1, Vasopressin V1a receptor (Homo sapiens, UniProt P37288); test: Binding affinity to SNAP-tagged vasopressin V1a receptor expressed in COS7 cells after 1 hr by FRET assay; format: cell-based; settings: COS-7
Procedure, shortened: (§1)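 Cos7 cells expressing SNAP-V1a, SNAP-V2 or both, 50000 cells/well. Incubated overnight at 4 °C with one donor plus one acceptor fluorescent ligand, each near its Kd. Signal given as %ΔF from the 665/620 ratio (excitation 335 nm) against mock cells. Receptor expression measured by SNAP-Lumi4-Tb labeling (100 nM, 1 h, room temperature), read at 620 nm.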
Target sequence in this assay (P37288 whole entry, looked up): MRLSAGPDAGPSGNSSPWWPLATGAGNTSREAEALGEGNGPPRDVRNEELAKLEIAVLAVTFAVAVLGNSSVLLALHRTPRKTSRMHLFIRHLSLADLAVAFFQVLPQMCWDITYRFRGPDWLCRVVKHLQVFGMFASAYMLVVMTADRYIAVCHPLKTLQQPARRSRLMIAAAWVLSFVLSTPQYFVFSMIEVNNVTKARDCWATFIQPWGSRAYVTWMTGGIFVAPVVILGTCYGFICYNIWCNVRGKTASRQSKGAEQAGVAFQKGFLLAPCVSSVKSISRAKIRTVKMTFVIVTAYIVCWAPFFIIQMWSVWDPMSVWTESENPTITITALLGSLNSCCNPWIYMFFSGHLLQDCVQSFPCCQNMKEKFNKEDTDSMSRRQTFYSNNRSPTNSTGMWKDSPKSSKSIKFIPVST

Vasopressin V1a receptor [2] = biological target: T1, Vasopressin V1a receptor; test: Binding affinity to SNAP-tagged vasopressin V1a receptor expressed in COS7 cells assessed as interaction with vasopressin V2/V1a receptor dimer after 1 hr by FRET assay; format: cell-based; settings: COS-7; procedure, shortened: as §1
Target sequence in this assay (P37288 whole entry, looked up): as above

Vasopressin V2 receptor [3] = biological target: T2, Vasopressin V2 receptor (Homo sapiens, UniProt P30518); test: Antagonist activity at human vasopressin V2 receptor expressed in CHO cells assessed as inhibition of AVP-induced cAMP accumulation after 30 mins by TR-FRET based HTRF assay; format: functional, cell-based
T2 sequence (P30518 whole entry): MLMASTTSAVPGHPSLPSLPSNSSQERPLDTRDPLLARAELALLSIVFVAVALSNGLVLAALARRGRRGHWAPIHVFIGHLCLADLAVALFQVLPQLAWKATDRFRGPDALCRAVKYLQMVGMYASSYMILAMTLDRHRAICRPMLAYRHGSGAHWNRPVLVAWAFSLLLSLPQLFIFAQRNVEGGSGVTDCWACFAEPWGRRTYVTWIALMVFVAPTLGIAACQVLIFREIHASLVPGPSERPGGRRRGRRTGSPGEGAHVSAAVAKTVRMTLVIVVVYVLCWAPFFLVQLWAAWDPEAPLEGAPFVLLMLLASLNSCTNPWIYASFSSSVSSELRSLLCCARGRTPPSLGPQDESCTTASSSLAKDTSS
Procedure, shortened: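 CHO cells stably expressing human V2R, 5 × 10^3 per well on polyornithine, used 24 h after seeding. Incubated 30 min at 37 °C with compound (10−12 to 10−5 M) plus phosphodiesterase inhibitor RO 201724 0.1 mM. Antagonist mode run with 1 nM AVP. Cells lysed and cAMP read by HTRF (TR-FRET). Kact/Kinact from three independent experiments in triplicate, mean ± SEM.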

[4] = biological target: Vasopressin V2 receptor (Oryctolagus cuniculus); test: Binding affinity to vasopressin V2 receptor
Oxytocin receptor [5] = biological target: T3, Oxytocin receptor (Homo sapiens, UniProt P30559); test: Binding affinity to oxytocin receptor
T3 sequence (P30559 whole entry): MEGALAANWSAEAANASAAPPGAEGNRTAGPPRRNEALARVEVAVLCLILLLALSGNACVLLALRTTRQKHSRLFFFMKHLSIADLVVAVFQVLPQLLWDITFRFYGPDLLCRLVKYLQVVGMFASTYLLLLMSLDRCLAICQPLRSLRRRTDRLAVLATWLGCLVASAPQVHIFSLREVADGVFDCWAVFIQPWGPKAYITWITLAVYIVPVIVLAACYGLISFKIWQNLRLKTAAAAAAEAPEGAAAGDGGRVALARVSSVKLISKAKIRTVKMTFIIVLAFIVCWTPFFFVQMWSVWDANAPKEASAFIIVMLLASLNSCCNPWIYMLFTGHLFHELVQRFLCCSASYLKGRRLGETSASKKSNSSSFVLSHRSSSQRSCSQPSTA
Procedure, shortened: (§2)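 Membranes (5 μg protein) from CHO cells stably expressing human V2R, V1aR, V1bR or OTR. Incubated 30 min at 30 °C in 50 mM Tris-HCl pH 7.4, 5 mM MgCl2, 1 mg/mL BSA with [3H]-AVP (1−2 nM) and competitor from 100 pM to 100 μM. Nonspecific binding with 10 μM AVP. GF/C filtration; Ki by nonlinear least-squares regression. Triplicate, at least three membrane batches.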

[6] = Binding affinity to vasopressin V2 receptor in rabbit kidney membranes; format: cell membranes, Oryctolagus cuniculus, Membrane
Vasopressin V2 receptor [7] = biological target: T2, Vasopressin V2 receptor; test: Agonist activity at human vasopressin V2 receptor expressed in CHO cells assessed as cAMP accumulation after 30 mins by TR-FRET based HTRF assay; format: functional, cell-based
Procedure, shortened: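 CHO cells stably expressing human V2R, 5 × 10^3 per well on polyornithine, used 24 h after seeding. Cells lysed and cAMP read by HTRF (TR-FRET). Kact/Kinact from three independent experiments in triplicate, mean ± SEM.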

Vasopressin V1a receptor [8] = biological target: T1, Vasopressin V1a receptor; test: Binding affinity to vasopressin V1a receptor; procedure, shortened: as §2
Target sequence in this assay (P37288 whole entry): as the sequence (P37288 whole entry, looked up) above

Vasopressin V2 receptor [9] = biological target: T2, Vasopressin V2 receptor; test: Displacement of [3H]-AVP from human vasopressin V2 receptor expressed in CHO cells after 30 mins; format: cell-based
Homo sapiens = species: Homo sapiens; test: Selectivity ratio of Ki for human oxytocin receptor to Ki for human vasopressin V2 receptor
Vasopressin V2 receptor [10] = biological target: T2, Vasopressin V2 receptor; test: Binding affinity to SNAP-tagged vasopressin V2 receptor expressed in COS7 cells assessed as interaction with vasopressin V2/V1a receptor dimer after 1 hr by FRET assay; format: cell-based; settings: COS-7; procedure, shortened: as §1
Vasopressin V2 receptor [11] = biological target: T2, Vasopressin V2 receptor; test: Binding affinity to SNAP-tagged vasopressin V2 receptor expressed in COS7 cells after 1 hr by FRET assay; format: cell-based; settings: COS-7; procedure, shortened: as §1
Vasopressin V1b receptor = biological target: T4, Vasopressin V1b receptor (Homo sapiens, UniProt P47901); test: Displacement of [3H]-AVP from human vasopressin V1b receptor expressed in CHO cells after 30 mins; format: cell-based
T4 sequence (P47901 whole entry): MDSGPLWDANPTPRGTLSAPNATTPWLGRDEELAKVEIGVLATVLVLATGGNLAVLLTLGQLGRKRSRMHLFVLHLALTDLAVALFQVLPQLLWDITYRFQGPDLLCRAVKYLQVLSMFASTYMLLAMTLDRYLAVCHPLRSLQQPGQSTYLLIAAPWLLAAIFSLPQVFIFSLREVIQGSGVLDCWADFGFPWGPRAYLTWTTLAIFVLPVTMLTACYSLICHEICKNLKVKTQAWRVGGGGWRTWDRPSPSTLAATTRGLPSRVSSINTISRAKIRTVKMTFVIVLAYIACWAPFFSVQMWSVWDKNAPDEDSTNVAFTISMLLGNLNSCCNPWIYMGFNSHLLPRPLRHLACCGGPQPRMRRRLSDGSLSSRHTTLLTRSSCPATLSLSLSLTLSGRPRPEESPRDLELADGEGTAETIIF

Vasopressin V2 receptor [12] = biological target: T2, Vasopressin V2 receptor; test: Binding affinity to SNAP-tagged vasopressin V2 receptor expressed in HEK293 cells after 1 hr by TR-FRET assay; format: cell-based
Procedure, shortened: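 HEK 293T cells electroporated with SNAP-tag–V2R and grown 48 h. Receptor labeled 1 h at 37 °C with SNAP-Lumi4-Tb (100 nM) or SNAP-RED (300 nM), then washed. Rising fluorescent-ligand concentrations added and incubated overnight at 4 °C. TR-FRET read with excitation 340 nm, emission 620/665 nm. Nonspecific binding taken with 10 μM unlabeled ligand. Kd from saturation, three experiments in triplicate.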

Vasopressin V1a receptor [13] = biological target: T1, Vasopressin V1a receptor; test: Displacement of [3H]-AVP from human vasopressin V1a receptor expressed in CHO cells after 30 mins; format: cell-based
Target sequence in this assay (P37288 whole entry): as the sequence (P37288 whole entry, looked up) above

[14] = biological target: T5, Vasopressin V1b receptor (Homo sapiens) (UniProt P47901); test: Displacement of [3H]-AVP from human vasopressin V1b receptor expressed in CHO cells at 10 uM after 30 mins; format: cell-based
T5 sequence (whole entry): T4 sequence (P47901 whole entry)
Procedure, shortened: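 Human OTR, V1aR or V1bR membranes from CHO cells, [3H]-AVP displacement with compound at a single 10 μM concentration, 30 min at 30 °C in Tris-HCl pH 7.4/MgCl2/BSA buffer.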

Oxytocin receptor [15] = biological target: T3, Oxytocin receptor; test: Displacement of [3H]-AVP from human oxytocin receptor expressed in CHO cells after 30 mins; format: cell-based

SMILES	Activity (Vasopressin V1a receptor [1])	Activity (Vasopressin V1a receptor [2])	inhibition (Vasopressin V2 receptor [3])	pKi [4]	pKi (Oxytocin receptor [5])	pKi [6]	Activity (Vasopressin V2 receptor [7])	pKi (Vasopressin V1a receptor [8])	pKi (Vasopressin V2 receptor [9])	Kb (Vasopressin V2 receptor [3])	Ratio Ki (Homo sapiens)	Activity (Vasopressin V2 receptor [10])	Activity (Vasopressin V2 receptor [11])	pKi (Vasopressin V1b receptor)	pKd (Vasopressin V2 receptor [12])	pKi (Vasopressin V1a receptor [13])	inhibition [14]	pKi (Oxytocin receptor [15])
COc1ccc(C[C@@H](NC(=O)CCc2ccc(O)cc2)C(=O)N[C@@H](Cc2ccccc2)C(=O)N[C@@H](CCC(N)=O)C(=O)N[C@@H](CC(N)=O)C(=O)N[C@@H](CCCNC(=N)N)C(=O)N2CCC[C@H]2C(=O)N[C@@H](CCCCNC(=O)CCCCC2(C)C(/C=C/C=C/C=C3\N(CCCS(=O)(=O)O)c4ccc(S(=O)(=O)[O-])cc4C3(C)C)=[N+](CCCS(=O)(=O)O)c3ccc(S(=O)(=O)O)cc32)C(N)=O)cc1 (some centres not stated)	Active	Active	–	–	–	–	–	–	–	–	–	–	–	–	–	–	–	–
Cc1ccccc1C(=O)Nc1ccc(C(=O)N2CCCCc3ccccc32)cc1	–	–	Dose-dependent effect	8.14	7.52	8.14	inactive	8.09	8.57	–	–	–	–	–	–	–	–	–
O=C(Nc1ccc(C(=O)N2CCCCc3ccccc32)cc1)c1ccccc1-c1ccccc1	–	–	Dose-dependent effect	8.12	7.20	8.12	inactive	7.85	–	–	–	–	–	–	–	–	–	–
CCN1/C(=C/C=C/C=C/C2=[N+](CC)c3ccc(S(=O)(=O)[O-])cc3C2(C)C)C(C)(CCCC(=O)NCCn2cc(CNC(=O)CCC(=O)NC3CCCN(C(=O)c4ccc(NC(=O)c5ccccc5-c5ccccc5)cc4)c4ccccc43)nn2)c2cc(S(=O)(=O)O)ccc21 (configuration not stated)	–	–	Dose-dependent effect	–	–	–	inactive	–	8.24	0.1 nM	32	Active	Active	< 5.00	8.86	6.21	< 50%	6.74
